Screening data (PubChem BioAssay)
This is a sample that favours compounds with a hit; in the whole collection about 3.7% have one here.
TAAR1 agonist: agonists of human TAAR1; activation, % at 3 µM; hit rate 0.99% among 360,000; Q96RJ0; CHO RD-HGA16 TAAR1, Fluo-8 calcium fluorescence; vehicle wells 0%, saturating PEA agonist 100%;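 active = activation above the mean activation of all test compounds in the run plus 3 SD, cut at about 38% in these data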
Target sequence (Q96RJ0 whole entry, looked up): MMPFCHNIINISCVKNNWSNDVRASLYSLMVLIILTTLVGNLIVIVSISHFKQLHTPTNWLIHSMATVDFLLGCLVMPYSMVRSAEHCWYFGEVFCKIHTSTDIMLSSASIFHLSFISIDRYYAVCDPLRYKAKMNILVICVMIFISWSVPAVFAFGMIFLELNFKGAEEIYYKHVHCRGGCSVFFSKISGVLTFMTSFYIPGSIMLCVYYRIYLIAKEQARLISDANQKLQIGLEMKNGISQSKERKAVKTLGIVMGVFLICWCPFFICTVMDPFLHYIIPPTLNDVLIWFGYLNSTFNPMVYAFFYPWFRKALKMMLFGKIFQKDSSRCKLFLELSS
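Benchmarks: low control DMSO, high control PEA (EC100); System: CHO RD-HGA16 cells carrying human TAAR1 plus Gα16; Detection: Fluo-8 fluorescence, 5 s baseline then 140 s kinetic read; Schedule: 17-24 h plating, Fluo-8 75 min 37 °C, 30 min RT; Read-out basis: % activation from peak over basal fluorescence ratio, DMSO-to-PEA scaled.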
HCV NS3 hel inh: blocks Hepatitis C virus NS3 helicase unwinding; NS3 helicase DNA unwinding, Cy5 molecular beacon fluorescence; inhibition, % at 10.9 µM; hit rate 0.56% among 290,000; AID 1800;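 active = inhibition above the mean of all tested compounds plus 3 SD, set per campaign, cut at about 35% in these data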;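 note: 0% = DMSO wells and 100% = thioflavine S control wells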
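Compound dosing – single dose, 10.9 µM nominal final, DMSO 0.8% final · System – NS3 helicase fragment of HCV · Buffer or medium – MOPS pH 6.5, MgCl2, DTT, Tween20, BSA · Signal – Cy5 beacon fluorescence read at start and 1 h · Also added – annealed dual-labelled DNA beacon duplex, ATP-started · Schedule – 1 h at 25 °C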
rCAG RNA binder: binds r(CAG) RNA repeats; hit rate 1.3% among 370,000; inhibition, % at 3 µM; r(CAG) RNA repeat, TO-PRO-1 dye displacement fluorescence;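 active = inhibition above the plate cutoff, the mean of all test compounds on that plate plus 3 SD, cut at about 35% in these data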;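 note: 0% = DMSO alone and 100% = 100 µM mitoxantrone as full dye displacement; higher means more dye released from RNA so lower well fluorescence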
TAAR1 antagonist: human TAAR1 antagonism. Q96RJ0. CHO RD-HGA16 TAAR1, Fluo-8 calcium fluorescence, antagonist. inhibition, % at 3 µM. hit rate 1.5% among 360,000;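 active = inhibition above a per-plate cutoff, the mean inhibition of test compounds on that plate plus 3 SD, cut at about 49% in these data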;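 note: 0% = DMSO plus EC80 beta-PEA response and 100% = DMSO alone without agonist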
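Material: RD-HGA16 CHO cells with stable hTAAR1 and Gα16; Dosing: single nominal final test compound concentration of 3 µM; Schedule: seeding 17-24 h prior, 75-min 37 °C, 30-min RT dye loading; Detection: kinetic Fluo-8 calcium fluorescence measurement; Measure: % inhibition from peak post-agonist over basal fluorescence ratio; Benchmarks: vehicle and agonist controls.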
HCV core dimer: HCV core protein dimerization inhibition. TR-FRET GST/Flag-core106 dimerization, 1536-well. inhibition, % at 5 µM. hit rate 0.33% among 300,000. AID 1899;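 active = inhibition above the mean of all tested compounds plus 3 SD, set per screening campaign, cut at about 45% in these data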
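Assay system: GST-tagged and Flag-tagged HCV core protein residues 1-106 / Times: compound-protein-antibody incubation 4 h at 22.5 °C / Signal: time-resolved FRET, ex 340 nm, em 617 and 671 nm / Evaluation: % inhibition based on acceptor/donor emission ratio / Benchmarks: wells lacking GST-core106 and wells with excess unlabelled core106 / Repeats: singlicate, one well per compound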
TAAR1 ag confirm: confirmation of human TAAR1 agonists. hit rate 82% among 2,400. CHO RD-HGA16 TAAR1, Fluo-8 calcium fluorescence; scaled: DMSO 0%, maximal phenethylamine 100%. activation, % at 3 µM. shares compounds with TAAR1 agonist;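 active = activation above a cutoff set at the run's mean compound activation plus 3 SD, cut at about 39% in these data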
Ga16 nonsel ag: counter-screen for TAAR1 agonists: nonselective agonists in parental cells; shares compounds with TAAR1 agonist; CHO-Ga16 parental, Fluo-8 calcium fluorescence; normalized to maximal ATP response, DMSO zero; activation, % at 3 µM; hit rate 50% among 2,400; AID 651787;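 active = activation above the run cutoff, the mean activation over all tested wells plus 3 SD, cut at about 12% in these data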;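 note: 0% = DMSO wells and 100% = maximal ATP response on the peak over basal ratio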
TAAR1 desensitize: TAAR1 response desensitization, agonist counter-screen; hit rate 46% among 2,400; shares compounds with TAAR1 agonist; CHO RD-HGA16 hTAAR1, Fluo-8 calcium, beta-PEA response inhibition; inhibition, % at 3 µM; AID 651951;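 active = inhibition above the run cutoff, the mean inhibition of all test compounds plus 3 SD, cut at about 49% in these data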;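 note: beta-PEA stimulus applied at its EC80; loss of beta-PEA calcium signal after compound pretreatment read as receptor desensitization; 0% = DMSO with beta-PEA at EC80 and 100% = DMSO alone without agonist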
Ga16 nonsel ant: counter-screen for TAAR1 agonists: nonselective Ga16 antagonists; shares compounds with TAAR1 agonist; CHO-Ga16 ATP-induced calcium, Fluo-8 fluorescence; inhibition, % at 3 µM; hit rate 39% among 2,400; AID 651952;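 active = inhibition above the plate's mean compound inhibition plus 3 SD, computed per plate, cut at about 22% in these data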;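 note: 0% = EC80 ATP with DMSO and 100% = DMSO wells without ATP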
Numbers without * were called inactive; . = no result given.

SMILES	TAAR1 agonist	HCV NS3 hel inh	rCAG RNA binder	TAAR1 antagonist	HCV core dimer	TAAR1 ag confirm	Ga16 nonsel ag	TAAR1 desensitize	Ga16 nonsel ant
Cc1ccc(NC2=NCC(=O)N2CCc2ccccc2)cc1C	47.3*	2.5	-2.1	-2.7	-5.3	58.9*	6.9	25.9	9.8
NC[C@@H]1O[C@H](C23CC4CC(CC(C4)C2)C3)Cc2c1ccc(O)c2O	67.9*	.	23.4	71.1*	-7.2	108.8*	12.8*	88.2*	28.8*
COc1ccccc1-c1coc2cc(OC(=O)N3CCOCC3)ccc2c1=O	8.1	-6.2	-7.4	7.2	1.2	.	.	.	.
Nn1c(SCc2cccc3ccccc23)nnc1-c1n[nH]c2c1CCC2	.	.	4.1	.	.	.	.	.	.
CCOc1ccc(/C=N/NC(=O)c2nnn(-c3nonc3N)c2-c2cccs2)cc1	124.9*	-6.6	3.8	69.8*	1.4	120.4*	91.5*	76.2*	46.0*
Cc1ccc(-n2c(SCC(=O)Nc3ccc4c(c3)OCCO4)nnc2-c2cccnc2)cc1	.	.	0.3	.	.	.	.	.	.
Oc1ccc(Cl)cc1CNCc1ccc(F)cc1	65.8*	.	-0.9	28.6	-0.9	64.7*	30.0*	22.5	10.9
Cc1cc(OCC(=O)NNC(=S)NC(=O)c2cccs2)ccc1Cl	103.0*	18.6	6.6	65.0*	.	76.8*	75.5*	58.2*	53.5*
C/C(=N/NC(=O)CSc1nnc(SCc2ccc(C)cc2)s1)c1cccc(O)c1	.	.	6.7	.	.	.	.	.	.
O=C(NCCCn1ccnc1)c1ccc(-c2cccc(Cl)c2Cl)o1	63.2*	.	1.1	12.4	.	49.8*	33.3*	16.8	6.6
Cc1cc2c(nc1C)CCCN2Cc1ccccc1C(F)(F)F	6.0	.	3.2	-26.3	.	.	.	.	.
CCCn1c(NCc2ccco2)nc2ccccc21	.	1.4	.	.	1.0	.	.	.	.
N=c1c2c(-c3ccccc3)c(-c3ccccc3)n(CCc3ccccc3)c2ncn1C1CCC(O)CC1 (configuration not stated)	.	.	10.2	.	.	.	.	.	.
O=S(=O)(NC1=NCCC1)c1cccc(NC(=S)NCCc2ccccc2)c1	62.4*	6.8	1.6	-5.0	5.0	11.5	3.7	6.2	8.0
CCOC(=O)[C@]12CCC=C1N(Cc1cccc3ccccc13)C(=O)[C@H](CC(=O)NCCc1ccccc1OC)C2	55.1*	.	6.2	34.6	.	69.9*	1.2	45.9	14.3
CC1(C(=O)Nc2cnc3ccccc3c2)CCN1Cc1ccccc1Cl (configuration not stated)	0.6	.	3.1	45.7	.	.	.	.	.
O=[N+]([O-])c1c(NCCCO)cc(Sc2ccc(Cl)cc2)c2nonc12	9.4	1.9	1.5	-1.8	0.3	.	.	.	.
CNC(=O)Cn1ncc2c(C)n(Cc3ccc(C)cc3)c(C)c2c1=O	-1.7	-0.5	-0.1	-16.3	2.3	.	.	.	.
COC(=O)C1=C(C)N(Cc2cccc(C(F)(F)F)c2)C(=NCc2ccc3c(c2)OCO3)NC1c1ccccc1 (configuration not stated)	43.3*	.	9.2	47.6	.	46.5*	14.4*	30.9	27.1*
CN(C)S(=O)(=O)Oc1cccc(C(=O)Nc2cccc(Cl)c2)c1	16.9	-11.1	8.2	48.1	4.3	.	.	.	.
N[C@H](C(=O)N[C@@H](Cc1ccccc1)C(=O)N1CCC2CCN(S(=O)(=O)c3ccccc3)CC21)c1ccccc1 (some centres not stated)	.	.	3.1	.	.	.	.	.	.
COC(=O)c1sc(-c2ccc(Cl)cc2)cc1NC(=O)CSCC(=O)O	10.2	29.1	26.5	2.5	11.0	.	.	.	.
O=C(N[C@@H](Cc1cccnc1)C(=O)N1CCC[C@H]1C(=O)NCCc1ccccc1Cl)C1CCCC1	79.9*	.	0.2	73.3*	.	79.8*	-0.6	86.2*	2.2
O=C(/C=C/c1ccc(F)cc1)NC(=S)NNC(=O)[C@H]1C[C@@H]1c1ccccc1	132.0*	15.8	27.3	81.9*	16.6	88.0*	98.5*	71.9*	66.5*
Cc1ccc(-n2c(SCC(=O)c3ccc(Br)cc3)nnc2-c2ccncc2)cc1	.	.	2.7	.	.	.	.	.	.
SMILES	TAAR1 agonist	HCV NS3 hel inh	rCAG RNA binder	TAAR1 antagonist	HCV core dimer	TAAR1 ag confirm	Ga16 nonsel ag	TAAR1 desensitize	Ga16 nonsel ant
COCC(=O)Nc1ncc(S(=O)(=O)c2ccc([N+](=O)[O-])cc2)s1	2.4	-8.1	0.7	7.3	-2.0	.	.	.	.
O=C(CSc1nnc(-c2ccncc2)n1-c1ccccc1)Nc1ccc2c(c1)OCCO2	.	.	0.3	.	.	.	.	.	.
CC1(c2ccc(OC(F)F)cc2)NC(=O)N(CC(=O)Nc2ccc(OC(F)F)cc2)C1=O (configuration not stated)	103.0*	-25.1	1.1	83.2*	6.1	96.6*	45.8*	82.4*	55.8*
Oc1ccc2ccccc2c1CN1CCN(C/C=C/c2ccccc2)CC1	4.0	-65.6	-4.8	-7.1	0.8	.	.	.	.
Fc1ccc(NC(=S)N2CCc3ccccc3C2)c(F)c1	42.6*	-0.1	-0.1	17.9	-2.8	72.3*	13.3*	21.3	4.3
O=C(Nc1ccccc1)Nc1c(-c2ccc(F)cc2)nc2ncccn12	.	.	2.2	.	.	.	.	.	.
C(=C\c1ccccc1)/CSc1nnc(COc2ccccc2)n1Cc1ccco1	.	.	5.9	.	.	.	.	.	.
COC(=O)C1CN(Cc2cn(Cc3ccccc3)nn2)CCS(=O)(=O)N1Cc1ccc(F)cc1 (configuration not stated)	.	.	2.1	.	.	.	.	.	.
Cc1cccc(CC(C)NC(=O)c2cc(COc3ccc(F)cc3F)on2)n1 (configuration not stated)	88.3*	3.4	-6.8	99.2*	1.2	9.1	5.3	14.0	7.3
Cc1cc(/C=C2/SC(=O)NC2=O)c(C)n1-c1ccc(N2CCOCC2)cc1	53.8*	0.1	10.0	27.9	5.6	60.0*	38.0*	29.8	24.1*
O=C(OCCN1CCN(C2CN(Cc3cn(Cc4cccc(F)c4)nn3)S(=O)(=O)C2)CC1)c1cc2ccccc2o1 (configuration not stated)	.	.	4.7	.	.	.	.	.	.
CNC[C@H](CC1CCCCC1)NC[C@H](Cc1ccccc1)NCCC12CC3CC(CC(C3)C1)C2	56.2*	-75.3	12.6	36.9	-11.6	93.6*	81.3*	80.6*	89.0*
COc1cc(NC(=O)c2ccc(S(=O)(=O)N(C)c3ccccc3OC)cc2)cc(OC)c1	2.5	.	1.8	43.4	.	.	.	.	.
COc1ccccc1CNc1nc(NCc2ccccc2OC)c2sccc2n1	5.4	.	3.6	19.4	.	.	.	.	.
